In ChEMBL document CHEMBL4118104, “Design, Synthesis, and Evaluation of Orally Bioavailable Quinoline-Indole Derivatives as Innovative Multitarget-Directed Ligands: Promotion of Cell Proliferation in the Adult Murine Hippocampus for the Treatment of Alzheimer's Disease” (J Med Chem, 2018):

Key:
Mus musculus [1] = test: Toxicity in C57BL/6 mouse assessed as mortality at 677 to 2000 mg/kg, ig measured continuously during first 4 hrs, intermittently for following 24 hrs and occasionally thereafter for 14 consecutive days; type: organism-based; settings: in vivo, po
Method in brief: (§1)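 Adult C57BL/6 mice, 12 weeks old, given single intragastric doses of 0, 677, 1333 or 2000 mg/kg (n = 6 per dose, 3 male and 3 female). Abnormal behaviour and deaths observed continuously for the first 4 h, intermittently over the next 24 h, then occasionally for 14 days to catch delayed effects.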

Mus musculus [2] = test: Toxicity in C57BL/6 mouse assessed as abnormal behavior at 677 to 2000 mg/kg, ig measured continuously during first 4 hrs, intermittently for following 24 hrs and occasionally thereafter for 14 consecutive days; type: organism-based; settings: in vivo, po; method in brief: as §1
Mus musculus [3] = test: Toxicity in C57BL/6 mouse assessed as effect on food intake at 677 to 2000 mg/kg, ig measured continuously during first 4 hrs, intermittently for following 24 hrs and occasionally thereafter for 14 consecutive days; type: organism-based; settings: in vivo, po
Mus musculus [4] = test: Toxicity in C57BL/6 mouse assessed as macroscopic abnormalities of stomach at 677 to 2000 mg/kg, ig after 14 consecutive days; type: organism-based; settings: in vivo, po
Mus musculus [5] = test: Toxicity in C57BL/6 mouse assessed as macroscopic abnormalities of intestine at 677 to 2000 mg/kg, ig after 14 consecutive days; type: organism-based; settings: in vivo, po
Mus musculus [6] = test: Induction of cell proliferation in C57BL/6 mouse hippocampal neurons in DG region assessed as BrdU-incorporation at 0.5 uL/hr, icv for 7 days by immunohistochemical analysis (reference value: 7.8%); type: functional
Mus musculus [7] = test: Induction of cell proliferation in C57BL/6 mouse hippocampal neurons in CA1 region assessed as BrdU-incorporation at 0.5 uL/hr, icv for 7 days by immunohistochemical analysis (reference value: 3.2%); type: functional
Mus musculus [8] = test: Induction of cell proliferation in C57BL/6 mouse hippocampal neurons in CA2 region assessed as BrdU-incorporation at 0.5 uL/hr, icv for 7 days by immunohistochemical analysis (reference value: 2.4%); type: functional
Mus musculus [9] = test: Induction of cell proliferation in C57BL/6 mouse hippocampal neurons in DG region assessed as BrdU-incorporation at 30 mg/kg, po administered via gavage for 7 days by immunohistochemical analysis (reference value: 2.2%); type: functional
Method in brief: (§2)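 C57BL/6 mice, 12 weeks old, n = 6, individually housed beforehand without wheels. Compound gavaged 30 mg/kg/day for 7 days with daily IP BrdU 50 mg/kg; BrdU+ cells counted by immunohistochemistry per hippocampal volume; two-way ANOVA.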

Mus musculus [10] = test: Induction of cell proliferation in C57BL/6 mouse hippocampal neurons in CA1 region assessed as BrdU-incorporation at 30 mg/kg, po administered via gavage for 7 days by immunohistochemical analysis (reference value: 2.3%); type: functional; method in brief: as §2
Mus musculus [11] = test: Toxicity in double APP/PS1 transgenic Alzheimer's disease mouse model assessed as effect on body weight at 30 mg/kg/day, po for 80 days; type: organism-based; settings: in vivo, 1920 h
Method in brief: (§3)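 APP/PS1 double-transgenic mice, six months old, dosed by intragastric infusion at 30 mg/kg/day in 0.5% CMC-Na for 80 consecutive days (n = 10). Vehicle mice and wild-type C57BL/6 mice received blank 0.5% CMC-Na. Body weight tracked daily; diarrhoea, emesis-like behaviour and mortality monitored. At sacrifice, brain, subcutaneous layer, stomach, intestines, heart, lung, liver, spleen, kidneys and other organs examined for expansion or carcinogenicity.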

Mus musculus [12] = test: Toxicity in double APP/PS1 transgenic Alzheimer's disease mouse model assessed as diarrhea at 30 mg/kg/day, po for 80 days; type: organism-based; settings: in vivo, 1920 h; method in brief: as §3
Mus musculus [13] = test: Toxicity in double APP/PS1 transgenic Alzheimer's disease mouse model assessed as increase in mortality at 30 mg/kg/day, po for 80 days; type: organism-based; settings: in vivo, 1920 h; method in brief: as §3
Mus musculus [14] = test: Cognition enhancement activity in double APP/PS1 transgenic Alzheimer's disease mouse model assessed as time spent in effective region at 30 mg/kg/day, po for 80 days by Morris water maze test (reference value: 9.0 +/- 3.8 sec); type: functional
Method in brief: (§4)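 APP/PS1 mice, six months old, gavaged 30 mg/kg/day in 0.5% CMC-Na for 80 days. Probe trial was a single 90 s free swim with the platform absent; effective region is twice the platform diameter. n = 10, mean ± SD, two-way ANOVA.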

Mus musculus [15] = test: Cognition enhancement activity in double APP/PS1 transgenic Alzheimer's disease mouse model assessed as time spent in correct quadrant at 30 mg/kg/day, po for 80 days by Morris water maze test (reference value: 20.6 +/- 4.4 sec); type: functional; method in brief: as §4
Mus musculus [16] = test: Toxicity in double APP/PS1 transgenic Alzheimer's disease mouse model assessed as carcinogenicity in subcutaneous layer at 30 mg/kg/day, po for 80 days; type: organism-based; settings: in vivo, 1920 h; method in brief: as §3
Mus musculus [17] = test: Toxicity in double APP/PS1 transgenic Alzheimer's disease mouse model assessed as carcinogenicity in lung at 30 mg/kg/day, po for 80 days; type: organism-based; settings: in vivo, 1920 h; method in brief: as §3
Mus musculus [18] = test: Toxicity in double APP/PS1 transgenic Alzheimer's disease mouse model assessed as carcinogenicity in liver at 30 mg/kg/day, po for 80 days; type: organism-based; settings: in vivo, 1920 h; method in brief: as §3
Mus musculus [19] = test: Toxicity in double APP/PS1 transgenic Alzheimer's disease mouse model assessed as carcinogenicity in kidneys at 30 mg/kg/day, po for 80 days; type: organism-based; settings: in vivo, 1920 h; method in brief: as §3
Mus musculus [20] = test: Toxicity in C57BL/6 mouse assessed as macroscopic abnormalities of heart at 677 to 2000 mg/kg, ig after 14 consecutive days; type: organism-based; settings: in vivo, po
[21] = Half life in Sprague-Dawley rat at 5 mg/kg, iv administered as single dose by LC-MS/MS analysis; type: ADME, organism-based; settings: in vivo
Method in brief: (§5)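 SD rats given 5 mg/kg intravenously, n = 3; pharmacokinetic parameters derived from plasma concentrations.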

[22] = Apparent volume of distribution in Sprague-Dawley rat at 5 mg/kg, iv administered as single dose by LC-MS/MS analysis; type: ADME, organism-based; settings: in vivo, read-out: Vz; method in brief: as §5
[23] = Volume of distribution at steady state in Sprague-Dawley rat at 5 mg/kg, iv administered as single dose by LC-MS/MS analysis; type: ADME, organism-based; settings: in vivo, read-out: Vdss
[24] = Tmax in Sprague-Dawley rat at 30 mg/kg, po by LC-MS/MS analysis; type: ADME, organism-based; settings: in vivo
Method in brief: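 SD rats given a single oral gavage dose of 30 mg/kg, n = 3; plasma levels by LC-MS/MS; bioavailability computed against the 5 mg/kg intravenous arm.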

[25] = Cmax in Sprague-Dawley rat at 30 mg/kg, po by LC-MS/MS analysis; type: ADME, organism-based; parameters: dose 30 mg/kg, route oral; settings: in vivo
Method in brief: (§6)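 SD rats, single oral gavage 30 mg/kg, n = 3; plasma and brain drug levels taken 1 h after dosing, measured by LC-MS/MS.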

[26] = AUC (0 to t) in Sprague-Dawley rat at 30 mg/kg, po by LC-MS/MS analysis; type: ADME, organism-based; settings: in vivo
[27] = AUC (0 to infinity) in Sprague-Dawley rat at 30 mg/kg, po by LC-MS/MS analysis; type: ADME, organism-based; parameters: dose 30 mg/kg, time infinity, route oral; settings: in vivo
[28] = Drug uptake in Sprague-Dawley rat plasma at 30 mg/kg, po after 1 hr by LC-MS/MS analysis; type: ADME, organism-based; method in brief: as §6
[29] = Drug uptake in Sprague-Dawley rat brain at 30 mg/kg, po after 1 hr by LC-MS/MS analysis; type: ADME, organism-based; settings: read-out: Drug uptake; method in brief: as §6

SMILES | Activity (Mus musculus [1]) | Activity (Mus musculus [2]) | Activity (Mus musculus [3]) | Activity (Mus musculus [4]) | Activity (Mus musculus [5]) | Activity (Mus musculus [6]) [%] | Activity (Mus musculus [7]) [%] | Activity (Mus musculus [8]) [%] | Activity (Mus musculus [9]) [%] | Activity (Mus musculus [10]) [%] | Activity (Mus musculus [11]) | Activity (Mus musculus [12]) | Activity (Mus musculus [13]) | Time (Mus musculus [14]) [s] | Time (Mus musculus [15]) [s] | Activity (Mus musculus [16]) | Activity (Mus musculus [17]) | Activity (Mus musculus [18]) | Activity (Mus musculus [19]) | Activity (Mus musculus [20]) | other results
Cl.Oc1c(Cl)cc(Cl)c2ccc(-c3cc4cc5c(cc4[nH]3)OCO5)nc12 | Non-Toxic | Non-Toxic | Non-Toxic | Non-Toxic | Non-Toxic | 31.2 | 49.8 | 38 | 17 | 14.6 | Non-Toxic | Non-Toxic | Non-Toxic | 16.7 | 24 | Non-Toxic | Non-Toxic | Non-Toxic | Non-Toxic | Non-Toxic | 
Cl.Oc1ccc2[nH]c(-c3ccc4c(Cl)cc(Cl)c(O)c4n3)cc2c1 | Non-Toxic | Non-Toxic | Non-Toxic | Non-Toxic | Non-Toxic | 41.3 | 50.1 | 39.6 | 30.6 | 21.1 | Non-Toxic | Non-Toxic | Non-Toxic | 18 | 27.4 | Non-Toxic | Non-Toxic | Non-Toxic | Non-Toxic | Non-Toxic | half-life [21]: 55.8 min; Vd [22]: 2.49 L/kg; Vd [23]: 0.954 L/kg; Tmax [24]: 30 min; Cmax [25]: 1000 ng/mL; AUC(0-t) [26]: 1500 ng·h/mL; AUC(0-inf) [27]: 1790 ng·h/mL; concentration at 1 h [28]: 902 ng/g; concentration at 1 h [29]: 579 ng/g
